Measured values published in ChEMBL document CHEMBL1125563, “Selective, centrally acting serotonin 5-HT2 antagonists. 1. 2- and 6-substituted 1-phenyl-3-(4-piperidinyl)-1H-indoles” (J Med Chem, 1992).

Legend:
Rattus norvegicus [1] = experiment: Compound was evaluated for the inhibition of quipazine-induced head twitches after 24 hr (administered subcutaneously); type: functional; conditions: sc
[2] = biological target: T1, Adrenergic receptor alpha-1 (Rattus norvegicus, UniProt P15823+P23944+P43140); experiment: Displacement of [3H]prazosin from Alpha-1 adrenergic receptor of whole rat brain membranes; type: cell membranes, Membrane
T1 sequence (P15823 whole entry): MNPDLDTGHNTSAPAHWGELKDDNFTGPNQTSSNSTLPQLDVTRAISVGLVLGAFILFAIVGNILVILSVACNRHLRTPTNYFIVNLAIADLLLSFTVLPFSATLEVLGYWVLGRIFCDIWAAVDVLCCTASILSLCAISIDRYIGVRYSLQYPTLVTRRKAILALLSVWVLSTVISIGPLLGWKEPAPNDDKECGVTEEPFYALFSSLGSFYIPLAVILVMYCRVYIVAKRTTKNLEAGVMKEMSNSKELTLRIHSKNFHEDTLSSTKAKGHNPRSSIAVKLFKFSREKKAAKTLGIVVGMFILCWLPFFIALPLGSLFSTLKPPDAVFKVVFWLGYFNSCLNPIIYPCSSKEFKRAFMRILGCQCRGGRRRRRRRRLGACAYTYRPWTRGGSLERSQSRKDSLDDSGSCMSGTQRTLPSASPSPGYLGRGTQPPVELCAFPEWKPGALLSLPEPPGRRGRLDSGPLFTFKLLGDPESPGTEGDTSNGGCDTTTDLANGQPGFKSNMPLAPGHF
T1 sequence (P23944 whole entry): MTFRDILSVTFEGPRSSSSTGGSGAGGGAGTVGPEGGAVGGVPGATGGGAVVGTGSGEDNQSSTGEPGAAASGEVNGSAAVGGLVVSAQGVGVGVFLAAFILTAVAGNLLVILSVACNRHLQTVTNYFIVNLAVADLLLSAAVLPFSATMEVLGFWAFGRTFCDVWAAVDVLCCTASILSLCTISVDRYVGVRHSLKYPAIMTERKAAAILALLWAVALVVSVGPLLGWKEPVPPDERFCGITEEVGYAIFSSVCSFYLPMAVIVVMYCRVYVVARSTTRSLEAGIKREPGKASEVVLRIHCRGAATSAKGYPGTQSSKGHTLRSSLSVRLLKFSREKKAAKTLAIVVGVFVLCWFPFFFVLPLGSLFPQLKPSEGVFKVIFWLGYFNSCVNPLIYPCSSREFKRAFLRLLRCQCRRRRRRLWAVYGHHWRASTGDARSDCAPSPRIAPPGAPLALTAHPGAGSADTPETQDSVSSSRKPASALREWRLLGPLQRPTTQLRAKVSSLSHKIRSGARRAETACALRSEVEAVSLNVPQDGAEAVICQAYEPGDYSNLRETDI
T1 sequence (P43140 whole entry): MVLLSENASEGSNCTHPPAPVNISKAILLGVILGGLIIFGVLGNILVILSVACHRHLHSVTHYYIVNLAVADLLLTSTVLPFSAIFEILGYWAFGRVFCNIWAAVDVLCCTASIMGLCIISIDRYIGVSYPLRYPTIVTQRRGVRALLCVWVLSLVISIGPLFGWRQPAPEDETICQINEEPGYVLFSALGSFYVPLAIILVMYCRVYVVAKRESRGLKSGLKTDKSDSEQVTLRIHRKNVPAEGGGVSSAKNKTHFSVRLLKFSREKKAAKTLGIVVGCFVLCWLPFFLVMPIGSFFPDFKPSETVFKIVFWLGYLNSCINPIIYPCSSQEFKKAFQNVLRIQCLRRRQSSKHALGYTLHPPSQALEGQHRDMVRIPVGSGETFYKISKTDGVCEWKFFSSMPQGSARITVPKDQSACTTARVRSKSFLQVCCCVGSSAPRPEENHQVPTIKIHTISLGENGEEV
Outline: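 α1 adrenoceptor binding measured as displacement of [3H]prazosin from whole rat brain membranes. Five test-drug concentrations spanning three decades in triplicate, two full curves; IC50 from log concentration-effect curves, logarithmic mean of at least two determinations.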

Rattus norvegicus [3] = experiment: Compound was evaluated for the inhibition of quipazine-induced head twitches after 2 h (administered subcutaneously); type: functional; conditions: sc
[4] = biological target: Serotonin 2 (5-HT2) receptor (Rattus norvegicus, UniProt P30994+P08909+P14842); experiment: Displacement of [3H]ketanserin from 5-hydroxytryptamine 2 receptor from rat cortical membranes.; type: cell membranes, Membrane
Outline: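 [3H]ketanserin displacement from rat cortical membranes (5-HT2). Five concentrations across three decades in triplicate, two full curves; IC50 estimated on a log-concentration scale, given as logarithmic mean of at least two determinations.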

D(2) dopamine receptor = D(2) dopamine receptor (Rattus norvegicus, UniProt P61169); experiment: Displacement of [3H]-spiperone from Dopamine receptor D2 from rat striatal membranes; type: cell membranes, Membrane
Outline: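 [3H]spiperone displacement from rat striatal membranes (D2). Five test-drug concentrations over three decades, in triplicate, two full curves; IC50 from log concentration-effect curves, reported as logarithmic mean of at least two determinations.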

Rattus norvegicus [5] = experiment: Compound was evaluated for the inhibition of quipazine-induced head twitches after 2 h (administered subcutaneously); 0.11-0.29; type: functional; conditions: sc
Mus musculus [6] = species: Mus musculus; experiment: Compound was evaluated for the inhibition of isolation-induced aggression at a threshold of 180 seconds; type: functional
Outline: (§1)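 Isolated male NMRI mice (3 weeks) trained to attack a nonaggressive intruder of the same strain; only mice with attack latency <25 s included. Pretested just before dosing and 2 h after sc test substance; observation maximum 180 s; at least eight mice per dose.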

Rattus norvegicus [7] = experiment: Compound was evaluated for the inhibition of quipazine-induced head twitches after 24 h (administered subcutaneously); 0.0042-0.061; conditions: sc
Rattus norvegicus [8] = experiment: Compound was evaluated for the inhibition of quipazine-induced head twitches after 24 hr (administered perorally); 0.014-0.074; type: functional; conditions: po
Mus musculus [9] = species: Mus musculus; experiment: Compound was evaluated for the inhibition of isolation-induced aggression at a threshold of, 90 seconds; type: functional; outline: as §1
Rattus norvegicus [10] = experiment: Compound was evaluated for the inhibition of pergolide-induced reactions after 2 hr (administered subcutaneously); type: functional; conditions: sc
Outline: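 Male Wistar rats with unilateral 6-OHDA lesions; test drug sc 2 h before pergolide (0.05 µmol/kg sc) to induce contralateral circling. Effect of each dose expressed as percent of mean of control sessions 1 week before and 1 week after, per rat; at least four rats per dose; ED50 by log-probit analysis.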

Rattus norvegicus [11] = experiment: Compound was evaluated for the inhibition of quipazine-induced head twitches after 24 hr (administered subcutaneously); 0.010-0.12; type: functional; conditions: sc
Rattus norvegicus [12] = experiment: Compound was evaluated for the inhibition of quipazine-induced head twitches after 2 hr (administered subcutaneously); 0.018-0.096; type: functional; conditions: sc
Rattus norvegicus [13] = experiment: Compound was evaluated for the inhibition of quipazine-induced head twitches after 24 h (administered perorally); 0.056-0.22; type: functional; conditions: po
Mus musculus [14] = species: Mus musculus; experiment: Compound was evaluated for the inhibition of isolation-induced aggression at a threshold of,90 seconds; type: functional; outline: as §1
Rattus norvegicus [15] = experiment: Compound was evaluated for the inhibition of quipazine-induced head twitches after 2 hr (administered subcutaneously); 0.010-0.24; type: functional; conditions: sc
Rattus norvegicus [16] = experiment: Compound was evaluated for the inhibition of quipazine-induced head twitches after 24 hr (administered subcutaneously); 0.0027-0.031; type: functional; conditions: sc
Rattus norvegicus [17] = experiment: Compound was evaluated for the inhibition of quipazine-induced head twitches after 24 hr (administered perorally); 0.010-0.048; type: functional; conditions: po

Chain of D(2) dopamine receptor (P61169 whole entry): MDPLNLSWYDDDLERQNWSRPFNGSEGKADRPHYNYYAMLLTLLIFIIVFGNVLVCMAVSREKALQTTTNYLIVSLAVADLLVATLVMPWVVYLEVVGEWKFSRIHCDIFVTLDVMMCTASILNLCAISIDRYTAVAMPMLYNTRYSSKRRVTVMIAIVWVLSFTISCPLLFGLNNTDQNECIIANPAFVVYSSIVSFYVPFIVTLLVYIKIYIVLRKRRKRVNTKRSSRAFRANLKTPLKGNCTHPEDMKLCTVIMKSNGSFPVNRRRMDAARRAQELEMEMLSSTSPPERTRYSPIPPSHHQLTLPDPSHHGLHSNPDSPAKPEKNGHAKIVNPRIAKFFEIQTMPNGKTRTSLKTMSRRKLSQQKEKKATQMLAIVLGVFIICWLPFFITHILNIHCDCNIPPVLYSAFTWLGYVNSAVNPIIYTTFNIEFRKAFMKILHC

Structure (SMILES) | IC50 [2] [µM] | IC50 [4] [µM] | IC50 (D(2) dopamine receptor) [µM] | also measured
CC(C)c1ccc2c(C3CCN(CCN4CCNC4=O)CC3)cn(-c3ccc(F)cc3)c2c1 | 0.25 | 0.018 | 2.6 | –
Cc1ccc2c(C3CCN(CCN4CCNC4=O)CC3)cn(-c3ccc(F)cc3)c2c1 | 0.024 | 0.00082 | – | –
CC(C)N1CCN(CCN2CCC(c3cn(-c4ccc(F)cc4)c4cc(C(F)(F)F)ccc34)CC2)C1=O | 0.091 | 0.0029 | – | –
CC(C)NC(=O)N(C)CCN1CCC(c2cn(-c3ccc(F)cc3)c3cc(Cl)ccc23)CC1 | 0.026 | 0.0022 | 0.074 | ED50 (Rattus norvegicus [5]): 0.18 µmol/kg; ED50 (Mus musculus [6]): > 21 µmol/kg; ED50 (Rattus norvegicus [7]): 0.016 µmol/kg; ED50 (Rattus norvegicus [8]): 0.032 µmol/kg; ED50 (Mus musculus [9]): > 21 µmol/kg; ED50 (Rattus norvegicus [10]): > 21 µmol/kg
CNC(=O)N(C)CCN1CCC(c2cn(-c3ccc(F)cc3)c3cc(Cl)ccc23)CC1 | 0.016 | 0.0016 | 0.082 | ED50 (Rattus norvegicus [15]): 0.049 µmol/kg; ED50 (Mus musculus [6]): > 23 µmol/kg; ED50 (Rattus norvegicus [16]): 0.0092 µmol/kg; ED50 (Mus musculus [9]): > 23 µmol/kg; ED50 (Rattus norvegicus [10]): > 23 µmol/kg; ED50 (Rattus norvegicus [17]): 0.022 µmol/kg
Cc1ccc2c(C3CCN(CCNC(=O)NC(C)C)CC3)cn(-c3ccc(F)cc3)c2c1 | 0.076 | 0.0018 | – | –
CC(C)N1CCN(CCN2CCC(c3cn(-c4ccccc4F)c4cc(Cl)ccc34)CC2)C1=O | 0.12 | 0.0037 | – | –

Further lines, with some results ahead:

IC50 [2] [µM] | IC50 [4] [µM] | IC50 (D(2) dopamine receptor) [µM] | Structure (SMILES) | also measured
0.73 | 0.016 | – | CC(C)c1ccc2c(C3CCN(CCN4CCN(C(C)C)C4=O)CC3)cn(-c3ccc(F)cc3)c2c1 | ED50 (Rattus norvegicus [1]): > 4.3 µmol/kg; ED50 (Rattus norvegicus [3]): > 0.54 µmol/kg
0.45 | 0.006 | – | Cc1ccc2c(C3CCN(CCN4CCN(C(C)C)C4=O)CC3)cn(-c3ccc(Cl)cc3)c2c1 | –
0.085 | 0.0016 | – | Cc1ccc2c(C3CCN(CCN4CCN(C(C)C)C4=O)CC3)cn(-c3ccc(F)cc3)c2c1 | ED50 (Rattus norvegicus [11]): 0.036 µmol/kg; ED50 (Mus musculus [6]): 7.3 µmol/kg; ED50 (Rattus norvegicus [12]): 0.042 µmol/kg; ED50 (Rattus norvegicus [13]): 0.11 µmol/kg; ED50 (Mus musculus [14]): 13 µmol/kg; ED50 (Rattus norvegicus [10]): > 18 µmol/kg
0.027 | 0.06 | 0.59 | Cc1ccc2c(C3CCN(CCN4CCN(C(C)C)C4=O)CC3)c[nH]c2c1 | ED50 (Rattus norvegicus [3]): > 0.84 µmol/kg
0.039 | 0.0045 | 0.29 | CC(C)N1CCN(CCN2CCC(c3cn(-c4ccccc4)c4cc(Cl)ccc34)CC2)C1=O | –
